The list is not random: actives were taken first. Their share in the collection is about 4.1%.
Tb MetRS inh: blocks T. brucei methionyl-tRNA synthetase activity. purified T. brucei MetRS, ATP depletion, Kinase-Glo luminescence. 360,000 compounds, 0.4% hits. inhibition, % at 11.9 µM;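 active means inhibition above a per-plate cutoff of the control wells' mean inhibition plus 3 SD, cut at about 5.5% in these data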
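Test system – parasite MetRS enzyme · Reagent – substrates ATP, L-methionine and bulk Escherichia coli tRNA · Doses – 11.9 µM compound single dose, 0.9% DMSO · Times – 15 min enzyme-compound preincubation, 2 h reaction, 10 min detection, 25 °C · Signal – Kinase-Glo luminescence, ATP depletion format · Controls – DMSO-only wells as low control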
TAG inh: triacylglycerol accumulation inhibition; inhibition, % at 12.5 µM; 230,000 compounds, 0.66% hits; H9c2 cells, Nile Red lipid (TAG) fluorescence; cells loaded with 200 µM oleic acid;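 active means pattern-corrected inhibition of lipid staining of at least 50% with the nuclear-stain viability signal not falling by more than 50%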
Efflux pump inh: inhibitors of Candida antifungal efflux pumps expressed in yeast | S. cerevisiae Candida pump triplex, Nile Red efflux | inhibition, % at 10 µM | 330,000 compounds, 0.44% hits | AID 485275;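 active means plate passing quality check with inhibition over a set limit, or well fluorescence over plate mean plus 4 SD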;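 further: Nile Red retained in pooled yeast measured as flow cytometry median fluorescence; higher means more Nile Red kept so more efflux inhibition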
SMARCA2 act: SMARCA2 function activation, primary screen | activation, % at 9.1 µM | 370,000 compounds, 1% hits | AID 652017 | MG213 cells, MMTV-luciferase reporter, dexamethasone, overnight; in the data active means activation above about 7.8%
AHR activator: activators of human aryl hydrocarbon receptor; P35869; 320,000 compounds, 2.5% hits; AID 2796; AHR-responsive luciferase reporter cells, luminescence; activation, % at 5 µM; in the data active means activation above about 47%
Target sequence (P35869 whole entry, looked up): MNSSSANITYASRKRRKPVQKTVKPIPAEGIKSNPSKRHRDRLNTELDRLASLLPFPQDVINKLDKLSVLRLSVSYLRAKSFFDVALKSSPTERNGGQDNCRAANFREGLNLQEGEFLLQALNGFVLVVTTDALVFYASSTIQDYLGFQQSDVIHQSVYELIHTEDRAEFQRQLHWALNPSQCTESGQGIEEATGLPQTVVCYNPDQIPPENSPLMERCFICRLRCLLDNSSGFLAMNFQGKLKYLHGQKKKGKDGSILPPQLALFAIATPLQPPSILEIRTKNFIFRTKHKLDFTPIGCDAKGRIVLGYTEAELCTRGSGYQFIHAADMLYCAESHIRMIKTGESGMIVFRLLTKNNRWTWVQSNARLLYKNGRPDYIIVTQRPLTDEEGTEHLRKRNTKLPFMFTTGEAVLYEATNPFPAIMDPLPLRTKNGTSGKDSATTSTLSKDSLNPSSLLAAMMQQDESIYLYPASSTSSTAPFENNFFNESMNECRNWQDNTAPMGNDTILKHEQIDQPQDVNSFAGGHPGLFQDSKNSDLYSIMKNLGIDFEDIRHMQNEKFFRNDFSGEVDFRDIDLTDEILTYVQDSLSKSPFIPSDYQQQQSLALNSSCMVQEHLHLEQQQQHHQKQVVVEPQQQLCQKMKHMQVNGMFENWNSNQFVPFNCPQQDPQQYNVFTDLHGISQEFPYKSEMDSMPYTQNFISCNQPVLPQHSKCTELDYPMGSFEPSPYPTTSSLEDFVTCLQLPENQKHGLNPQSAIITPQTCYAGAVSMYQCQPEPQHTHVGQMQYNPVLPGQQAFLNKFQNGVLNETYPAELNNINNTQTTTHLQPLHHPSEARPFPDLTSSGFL
Hits are given with their value; i = inactive; nt = not tested or not shown.

SMILES	Tb MetRS inh	TAG inh	Efflux pump inh	SMARCA2 act	AHR activator
COc1ccc(C2CC(=O)C(c3ccccc3)=CN2Cc2ccccc2)cc1 (stereo unspecified)	nt	nt	nt	i	nt
CC(C)(C)Cc1nnc(NC(=O)c2ccc3c(c2)OCO3)s1	i	nt	i	i	49
CCOc1ccc(NC(=O)N2CCc3ccccc3C2)cc1	i	i	i	i	66.9
C=CCN(C(=O)[C@@H](CCCC)[C@@H](O)c1ccc2ccccc2c1)c1ccccc1	nt	nt	nt	i	nt
Cc1ccc2nc(C)/c(=N\O)c(C)nc2c1	i	nt	i	i	i
Cc1cc(NS(=O)(=O)c2ccc(NC(=O)CSc3nnc(-c4cnccn4)n3-c3ccccc3)cc2)nc(C)n1	nt	nt	nt	i	nt
COC(=O)c1cc2c(c3c4cc(C)ccc4n(S(=O)(=O)c4ccc(OC)cc4)c13)C(=O)N(Cc1ccc(C(F)(F)F)cc1)C2	nt	nt	nt	i	nt
CCN=C1NC(CCc2ccccc2)C(C(=O)OC)=C(C)N1Cc1ccc(C(F)(F)F)cc1 (stereo unspecified)	nt	nt	nt	i	nt
CCOC(=O)[C@]12CCCC=C1N(Cc1ccc(OC)cc1)C(=O)[C@@H]2CC(=O)NCc1ccccc1	nt	nt	nt	i	nt
COc1cc2c(cc1NC(=O)COC(=O)[C@@H](NC(=O)c1ccccc1F)C(C)C)oc1ccccc12	i	i	i	i	59
O=c1[nH]c2ccccc2nc1/C=C/c1ccc(O)cc1	i	i	nt	i	nt
O=c1[nH]c2ccccc2c2cn(-c3ccccc3)nc12	i	nt	i	i	63.6
CC(C)(C)OC(=O)N1CCC(CNC(=O)Nc2ccccc2)CC1	i	i	i	i	i
Cc1ccc(C(=O)/C=C/c2ccc(-c3ccc(C)cc3)o2)cc1	i	nt	i	i	i
CNC[C@H](Cc1ccccc1)NC[C@@H](Cc1cccc2ccccc12)NCCc1ccc(C)cc1	i	138	i	i	i
COc1cc2sc(NC(=O)c3ccco3)nc2cc1Cl	i	nt	i	i	49
CN(C)c1cccc(C(=O)Nc2nnc(Cc3ccccc3)s2)c1	i	nt	i	i	54
Cc1ccc(NC(=O)Cc2nc(CSc3nnc(-c4ccc5c(c4)OCO5)o3)cs2)cc1	i	i	i	i	50.3
CC(C)CCCCCCCCCCCCC(=O)NCC(=O)NC1C(O)C(O)C(Nc2ncnc3nc[nH]c23)OC1C(O)CO (stereo unspecified)	i	85	nt	nt	nt
Cc1nc2nc(C)n(CCN3CCOCC3)c(=O)c2c(-c2cccc([N+](=O)[O-])c2)c1C(=O)CCCCCCCCCCN1CCC(c2ccccc2)(c2ccccc2)CC1	i	126.9	nt	i	nt
COc1cccc(-c2nc3ccccc3s2)c1	i	i	i	i	68
Cc1cc(NC(=O)c2cccc(Oc3ccccc3)c2)n[nH]1	i	i	i	i	66
CC1CCC/C(=N\NC(=S)Nc2ccccc2)C1 (stereo unspecified)	i	nt	i	i	i
COc1ccc(S(=O)(=O)Nc2cc3c4c(oc3c3ccccc23)CCCC4=O)cc1	i	i	i	i	48
O=C(NCc1cc2ccccc2[nH]1)c1ccccc1F	i	i	i	i	48
SMILES	Tb MetRS inh	TAG inh	Efflux pump inh	SMARCA2 act	AHR activator
Cc1ccc(-c2nc3ncccn3c2NC(=O)c2ccc(F)cc2)cc1	nt	nt	nt	i	nt
CC(=O)n1cc(/C=N/NC(N)=S)c2ccccc21	i	i	i	i	i
COc1ccc(-c2nc3ccccc3o2)cc1NC(=O)c1ccc(Br)o1	i	i	i	i	77
O=C(Nc1cc([N+](=O)[O-])ccc1C(=O)Nc1cccnc1)c1ccccc1	i	i	i	i	66
COc1cc(/C=C/C(=O)N2CCCN(C(=O)/C=C/c3cc(OC)c(OC)c(OC)c3)CC2)cc(OC)c1OC	i	nt	i	i	i
Cc1ccccc1C(=O)NC1CCCCN(C(C)C)C1=O (stereo unspecified)	nt	nt	nt	i	nt
CCn1c(C)nc2cc(C(=O)NNC(=O)c3ccc(C)cc3)ccc21	i	i	i	i	i
CC(=C/c1ccccc1)/C=N/n1c(-c2ccco2)n[nH]c1=S	i	nt	i	i	i
COc1ccccc1CCn1cnc(-c2ccc(F)cc2)c1C(C)C	nt	nt	nt	i	nt
COC(=O)C1=C(C)N(Cc2ccccc2C(F)(F)F)C(=NCc2cc(OC)c(OC)c(OC)c2)NC1CCc1ccccc1 (stereo unspecified)	nt	nt	nt	i	nt
Cc1cc(NC(=S)Nc2cccc3ccccc23)n[nH]1	i	i	i	i	52
CCC(C)Sc1cc(C(F)(F)F)c(C(=O)Nc2ccc(Cl)cc2)cn1 (stereo unspecified)	i	i	i	i	59
O=C(Nc1ccc(-c2nc3ccccc3o2)cc1)c1ccc(N2CCOCC2)c([N+](=O)[O-])c1	i	nt	i	i	54
CC(C)c1cc(C(C)C)c(S(=O)(=O)NCC(=O)N2CCN(c3ncccn3)CC2)c(C(C)C)c1	nt	nt	nt	i	nt
COc1ccc(OCc2nc(N)nc(Nc3ccc(C)cc3)n2)cc1	i	i	i	i	64.8
CCOC(=O)CSc1nc2ccccc2c(=O)n1CCN1CCOCC1	i	i	i	i	i
COc1ccc(C(=O)Nc2cccc3nc(C)ccc23)c(OC)c1	i	i	i	i	71.8
COc1ccc(NC(=O)c2onc(C)c2Cl)cc1OC	i	i	i	i	i
CCn1c(=O)cc(OCC(=O)N2CCN(c3ccc(F)cc3)CC2)c2ccccc21	i	i	i	i	54.0
CC(=O)CC[C@@H]1CC[C@]2(CCCN(C(=O)c3ccco3)C2)O1	nt	nt	nt	i	nt
Cc1cc(N/N=C/c2ccncc2)c([N+](=O)[O-])cc1[N+](=O)[O-]	i	i	i	i	i
COc1cccc(=O)c2c(C)n(-c3ccc(C(=O)O)cc3)c(C)c12	i	i	i	i	i
O=c1[nH]c2ccccc2c2ccccc12	i	i	i	i	i
COC(=O)[C@]12C[C@H](CC(=O)N3CCCC3)C(=O)N(Cc3ccccc3)C1=C[C@H](COCc1ccccc1)O[C@@H]2C	nt	nt	nt	i	nt
Cc1ccc(S(=O)(=O)N(C)C)cc1NC(=S)Nc1cccc2ccccc12	i	nt	i	i	59
SMILES	Tb MetRS inh	TAG inh	Efflux pump inh	SMARCA2 act	AHR activator
Cc1ccc(Nc2nc(-c3ccncc3)nc3ccccc23)cc1	i	i	i	i	i
Cc1ccc(NC(=O)c2ccc(-n3cccn3)c([N+](=O)[O-])c2)cc1	i	i	i	i	i
COc1ccccc1NC(=O)/C=C/c1cc([N+](=O)[O-])ccc1OC(F)F	i	i	i	i	49
Cn1c(CNC(=O)c2ccccc2F)cc2ccccc21	i	i	i	i	50
CC(/C=N/Nc1nnc2c(n1)[nH]c1ccccc12)=C\c1ccco1	i	nt	i	nt	72.9
C/C(=N\Nc1ccc(F)cc1F)c1ccc(F)cc1	nt	nt	i	nt	60
COCCCNC(=O)Cn1cc2c(n1)CCC(C)C2 (stereo unspecified)	i	i	i	i	i
Brc1ccc(-c2nn3c(-c4ccccc4)nnc3s2)o1	nt	nt	nt	i	nt
Clc1ccc(-c2n[nH]c3c2Cc2ccccc2-3)cc1Cl	nt	nt	i	nt	60
O/C(=C\c1nc2ccccc2[nH]1)c1cccs1	i	nt	i	i	i
COc1ccc(/C(=N/Nc2ncnc3ccccc23)C(=O)O)cc1	i	nt	i	i	72.9
C=CCSc1nnc2c(n1)[nH]c1c(C)cccc12	i	nt	i	i	64.5
Cc1sc(NC(=O)c2ccc(=O)n(C)n2)nc1-c1ccccc1	i	i	i	i	i
COc1ccc2nc(NN=C(C)c3ccccn3)cc(C)c2c1	i	67	nt	i	nt
